ChEMBL document CHEMBL4627246, “Pyroglutamide-Based P2X7 Receptor Antagonists Targeting Inflammatory Bowel Disease” (J Med Chem, 2020)
Calls of active or inactive are those of the source. The rule behind the calls is not given here.

Columns and labels:
[1] = target: T1, P2X purinoceptor 1 (Homo sapiens) (UniProt P51575); test: Antagonist activity at P2X1 receptor in human platelet assessed as inhibition of thrombin-induced platelet aggregation at 10 '-5 to 10^-6 mol/L pretreated with compound and LPS/BzATP for 10 mins followed by thrombin addition and measured for 8 mins by aggregometry analysis; format: cell-based
T1 sequence (whole entry): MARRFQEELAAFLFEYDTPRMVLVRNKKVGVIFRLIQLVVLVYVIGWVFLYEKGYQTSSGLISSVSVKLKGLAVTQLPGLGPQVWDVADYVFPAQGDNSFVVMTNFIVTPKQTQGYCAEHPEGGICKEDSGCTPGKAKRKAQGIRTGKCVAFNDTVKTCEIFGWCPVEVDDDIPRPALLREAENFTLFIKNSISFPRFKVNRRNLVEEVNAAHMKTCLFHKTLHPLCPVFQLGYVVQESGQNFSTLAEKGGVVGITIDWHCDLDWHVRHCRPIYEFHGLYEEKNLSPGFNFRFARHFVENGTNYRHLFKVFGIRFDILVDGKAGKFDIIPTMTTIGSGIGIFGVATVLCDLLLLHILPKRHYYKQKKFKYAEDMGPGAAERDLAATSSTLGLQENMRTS

[2] = tested on: HEK293; test: Cytotoxicity against human HEK293 cells assessed as reduction in cell viability at 10^-5 mol/L incubated for 72 hrs; format: cell-based; details: hek293, 72 h, 10 µM
Summary of the method: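 Wild-type and P2RX7-transfected HEK293 cells exposed to compound for 72 hours; viability compared against untreated control.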

[3] = target: T2, P2X purinoceptor 7 (Homo sapiens, UniProt Q99572); test: Displacement of [3H]-A804598 from human P2X7 expressed in human HEK293 cell membrane incubated for 1 hr by microplate scintillation counting method; format: cell membranes
T2 sequence (Q99572 whole entry): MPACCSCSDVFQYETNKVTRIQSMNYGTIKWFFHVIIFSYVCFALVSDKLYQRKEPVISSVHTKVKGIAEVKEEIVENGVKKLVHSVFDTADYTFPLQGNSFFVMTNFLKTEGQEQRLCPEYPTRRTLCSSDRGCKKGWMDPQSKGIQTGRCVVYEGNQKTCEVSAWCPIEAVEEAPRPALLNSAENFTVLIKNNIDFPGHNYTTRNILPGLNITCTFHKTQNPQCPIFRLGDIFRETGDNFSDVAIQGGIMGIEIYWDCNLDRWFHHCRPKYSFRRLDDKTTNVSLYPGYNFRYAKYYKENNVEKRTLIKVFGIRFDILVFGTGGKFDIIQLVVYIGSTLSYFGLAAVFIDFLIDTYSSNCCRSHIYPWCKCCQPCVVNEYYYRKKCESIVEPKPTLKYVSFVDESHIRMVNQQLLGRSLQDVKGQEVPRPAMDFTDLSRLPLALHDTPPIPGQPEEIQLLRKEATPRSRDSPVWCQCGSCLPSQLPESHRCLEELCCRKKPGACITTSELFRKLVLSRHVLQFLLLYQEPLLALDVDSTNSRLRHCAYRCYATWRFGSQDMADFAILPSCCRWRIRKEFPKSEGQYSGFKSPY

[4] = Solubility of compound in saline at 1mg/ml; format: physicochemical; details: buffer
[5] = Metabolic stability in human liver microsomes assessed as half life at 0.2 mg/ml incubated for 60 mins by UPLC/MS-MS analysis; format: ADME, Microsome
[6] = Metabolic stability in human liver microsomes assessed as intrinsic clearance at 0.2 mg/ml incubated for 60 mins by UPLC/MS-MS analysis; format: ADME, Microsome; details: read-out: CLH
[7] = target: T3, P2X purinoceptor 7 (Homo sapiens) (UniProt Q99572); test: Antagonist activity at P2X7 receptor in human THP-1 cells assessed as inhibition of LPS and BzATP-induced IL-1beta production at 10^-5 mol/L pretreated with compound followed by LPS/BzATP addition and measured after 2 to 6 hrs by ELISA; format: cell-based
T3 sequence (whole entry): T2 sequence (Q99572 whole entry)
Summary of the method: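 THP-1 monocytes grown in RPMI 1640 + 10% FCS, differentiated to macrophages with PMA (100nM); 10^6 cells pretreated with antagonist at 10^-5 mol/L, then exposed to LPS 10 μmol/L plus BzATP 70 μmol/L at 37 °C, 5% CO2; IL1β quantified by ELISA in samples at 2, 4 and 6 h; mean ± SD, significance P<0.05.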

[8] = target: T3, P2X purinoceptor 7 (Homo sapiens); test: Antagonist activity at P2X7R in human THP1 cells assessed as inhibition of LPS and BzATP-induced ROS production at 10^-5 mol/L pretreated with compound followed by LPS/BzATP addition and measured up to 5 hrs by kinetic chemiluminescence based fluorometric analysis; format: cell-based; details: THP-1
Summary of the method: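 PMA-differentiated THP-1 macrophages (10^5 cells) in RPMI 1640 + 10% FBS pretreated with antagonist at 10^-5 mol/L, then LPS 10 μmol/L plus BzATP 70 μmol/L at 37 °C, 5% CO2; horseradish peroxidase (50 μg/mL) and luminol (50 μM) mixture added, chemiluminescence read on a fluorometer; cell-free H2O2 serves as positive control.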

[9] = Metabolic stability in human hepatocytes; format: ADME, cell-based, Hepatocyte
[10] = Drug metabolism in mouse measured after 40 mins; format: ADME; details: read-out: Drug metabolism
[11] = target: T3, P2X purinoceptor 7 (Homo sapiens); test: Antagonist activity at P2X7 receptor in human THP-1 cells assessed as inhibition of LPS and BzATP-induced IL-1beta production at 10^-6 mol/L pretreated with compound followed by LPS/BzATP addition and measured after 2 to 6 hrs by ELISA; format: cell-based; details: TDE = time-dependent effect
Summary of the method: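 PMA (100nM)-differentiated THP-1 macrophages (RPMI 1640, 10% FCS), 10^6 cells, pretreated with antagonist at […], then challenged with LPS 10 μmol/L and BzATP 70 μmol/L at 37 °C, 5% CO2; IL1β measured by ELISA, including the 6 h point; mean ± SD, P<0.05 significant.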

[12] = target: T3, P2X purinoceptor 7 (Homo sapiens); test: Inhibition of human P2X7 expressed in human HEK293 cells assessed as reduction in BzATP-stimulated TO-PRO-3 incorporation at 10 uM preincubated with compound and TO-PRO-3 for 15 mins prior to BzATP addition and measured after 1 hr by Fluo-3AM dye based flow cytometry relative to control; format: cell-based
Summary of the method: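 HEK-293 cells overexpressing human P2RX7 loaded with Fluo-3 AM, then incubated with TO-PRO-3 (large pore uptake) and propidium iodide (viability) plus compound (10⁻⁵ M single point) for 15 min before BzATP 100 µM. After 1 h, flow cytometry; percentage of Fluo-3/TO-PRO-3 double-positive cells calculated. Mean of n ≥ 2 with positive control.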

[13] = target: T3, P2X purinoceptor 7 (Homo sapiens); test: Antagonist activity at P2X7R in human THP1 cells assessed as inhibition of LPS and BzATP-induced IL-1beta expression by measuring increase in proIL-1beta expression in cell supernatant extract at 10^-6 mol/L pretreated with compound followed by LPS/BzATP addition and measured after 6 hrs by Western blot analysis; format: cell-based; details: THP-1
[14] = target: T3, P2X purinoceptor 7 (Homo sapiens); test: Antagonist activity at P2X7R in human THP1 cells assessed as inhibition of LPS and BzATP-induced mature form of IL-1beta expression in cells supernatant at 10^-6 mol/L pretreated with compound followed by LPS/BzATP addition and measured after 2 to 6 hrs by Western blot analysis; format: cell-based; details: THP-1
[15] = target: T3, P2X purinoceptor 7 (Homo sapiens); test: Antagonist activity at P2X7R in human THP1 cells assessed as inhibition of LPS and BzATP-induced mature form of IL-1beta expression in whole cell extract at 10^-6 mol/L pretreated with compound followed by LPS/BzATP addition and measured after 2 to 6 hrs by Western blot analysis; format: cell-based; details: THP-1
[16] = tested on: Mus musculus; test: Antiinflammatory activity against DSS-induced colitis C57BL/6J mouse model assessed as areas of normal colonic mucosa with straight and larger crypts on muscularis mucosa at 2.5 mg/kg, ip administered daily and measured after day 14 by hematoxylin and eosin staining based microscopic analysis; format: functional, organism-based
Summary of the method: (§1)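 DSS colitis in WT mice: 3.8% DSS in drinking water days 1–5, then tap water for 10 days; compound 2.5 mg/kg given i.p. daily in 10% DMSO/PBS; cohorts of 10 mice per group, placebo as comparator; weight loss and clinical disease score tracked; colon sections at day 14 stained with H&E and histologically scored; data as mean ± SEM.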

[17] = tested on: Mus musculus; test: Antiinflammatory activity against DSS-induced colitis C57BL/6J mouse model assessed as decrease in inflammation level in colon at 2.5 mg/kg, ip administered daily and measured after day 14 by hematoxylin and eosin staining based microscopic analysis; format: functional; details: 336 h; summary of the method: as §1
[18] = target: T3, P2X purinoceptor 7 (Homo sapiens); test: Antagonist activity at P2X7R in human THP1 cells assessed as inhibition of LPS and BzATP-induced cell death at 10^-6 mol/L pretreated with compound followed by LPS/BzATP addition and measured after 4 hrs by sytox green dye based flow cytometry; details: THP-1
[19] = target: T3, P2X purinoceptor 7 (Homo sapiens); test: Antagonist activity at P2X7R in human THP1 cells assessed as inhibition of LPS and BzATP-induced cell death at 10^-6 mol/L pretreated with compound followed by LPS/BzATP addition and measured after 6 hrs by sytox green dye based flow cytometry; details: THP-1
[20] = target: T3, P2X purinoceptor 7 (Homo sapiens); test: Antagonist activity at P2X7R in human THP1 cells assessed as inhibition of LPS and BzATP-induced ROS production at 10^-6mol/L pretreated with compound followed by LPS/BzATP addition and measured after 4 hrs by kinetic chemiluminescence based fluorometric analysis; format: cell-based; details: THP-1
Summary of the method: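 Differentiated THP-1 macrophages (10^5 cells, RPMI 1640 + 10% FBS) pretreated with antagonist at 10^-6 mol/L before LPS (10 μmol/L) and BzATP (70 μmol/L), 37 °C, 5% CO2; ROS detected as luminol (50 μM)/horseradish peroxidase (50 μg/mL) chemiluminescence on a fluorometer; H2O2 without cells as positive control.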

Activity [1]	IC50 [3] [nM]	Ki [3] [nM]	solubility [4]	half-life [5] [min]	microsomal CLint [6] [µL/min/mg]	inhibition [7]	inhibition [8]	Stability [9]	metabolised at 40 min [10] [%]	inhibition [11]	inhibition [12] [%]	Compound	Activity [2]	other results
inactive	575	118	Insoluble	5.2	411	Active	Active	Unstable	99.2	Tde	94	O=C(NCc1ccc(Cl)cc1Cl)[C@@H]1CCC(=O)N1c1ccco1	Non-Toxic	
inactive	218	44	Insoluble	3.8	530	Active	Active	Unstable	99.7	Tde	100	O=C(NCc1cccc(C(F)(F)F)c1Cl)[C@@H]1CCC(=O)N1c1cccs1	Non-Toxic	inhibition [13]: Active; inhibition [14]: Active; inhibition [15]: Active
	862	176		619	3.6	Active	Active	Stable	5.1	Tde	100	CN1C(=O)CC[C@H]1C(=O)NCc1ccc(Cl)cc1Cl		Activity [16]: Active; inhibition in vivo at 2.5 mg/kg [17]: 42 to 50%; inhibition [18]: Active; inhibition [19]: inactive; inhibition [20]: Active
inactive	422	86	Insoluble	2.9	630	Active	Active	Unstable	99.9	Tde	85	O=C(NCc1ccc(Cl)cc1Cl)[C@@H]1CCC(=O)N1c1ccoc1	Non-Toxic	
